In data set [1] the test system is HL-60. In words: Cytotoxicity against human HL60 cells assessed as cell viability after 72 hrs by Trypan blue exclusion test. The class given is functional, cell-based. The note with it: HL-60, 72 h. In short, it runs like this:
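HL60 (RIKEN Cell Bank) in RPMI-1640 with 10% heat-inactivated FBS, seeded at 1 × 10^5/mL. Exposed for 72 h to 5–40 µM compound added in DMSO (final 0.1% v/v). Viable cells counted by trypan blue dye exclusion. IC50 read from concentration–growth curves. Means ± SD of three experiments.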

In data set [2] the test system is NB-4. Briefly: Induction of apoptosis in human NB4 cells assessed as nuclear condensation and fragmentation at 10 uM after 24 hrs using Hoechst stain by fluorescence microscopy. The class given is functional, cell-based. In short, it runs like this:
(§1)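 Cells treated 24 h at 10 µM. Hoechst 33342 was added to the medium at 5 µg/mL for 30 min. Cells were then washed in PBS and nuclear condensation/fragmentation was scored by fluorescence microscopy (×400).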

For data set [3], the system named is U-937. In words: Cytotoxicity against human U937 cells assessed as cell viability at 5 uM after 72 hrs by Trypan blue exclusion test. In kind it is functional, cell-based. In short, it runs like this:
(§2)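 Leukemia lines (RIKEN Cell Bank) grown in RPMI-1640 with 10% heat-inactivated FBS. Growth curves were followed at 1, 2, 5 and 10 µM compound delivered in DMSO (final 0.1% v/v), with untreated controls. Viable cell number counted by trypan blue dye exclusion in a counting chamber.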

For data set [4], the system named is K562. In words: Induction of apoptosis in human K562 cells assessed as DNA ladder formation at 10 uM after 24 hrs by agarose gel electrophoresis. The class given is functional, cell-based.
In data set [5] the test system is HL-60. In words: Induction of apoptosis in human HL60 cells assessed as DNA ladder formation at 10 uM after 24 hrs by agarose gel electrophoresis. The class given is functional, cell-based.
The subject of data set [6] is U-937. Briefly: Induction of apoptosis in human U937 cells assessed as nuclear condensation and fragmentation at 10 uM after 24 hrs using Hoechst stain by fluorescence microscopy. In kind it is functional, cell-based. The gist of the method:
as §1

Data set [7] concerns NB-4. In words: Induction of apoptosis in human NB4 cells assessed as DNA ladder formation at 10 uM after 24 hrs by agarose gel electrophoresis. The class given is functional, cell-based.
Data set [8] deals with NB-4. In words: Cytotoxicity against human NB4 cells assessed as cell viability at 5 uM after 72 hrs by Trypan blue exclusion test. The class given is functional, cell-based. The gist of the method: as §2
Data set [9] deals with HL-60. Briefly: Induction of apoptosis in human HL60 cells assessed as nuclear condensation and fragmentation at 10 uM after 24 hrs using Hoechst stain by fluorescence microscopy. In kind it is functional, cell-based. The gist of the method: as §1
Data set [10] relates to K562. Briefly: Cytotoxicity against human K562 cells assessed as cell viability at 5 uM after 72 hrs by Trypan blue exclusion test. The class given is functional, cell-based. The gist of the method:
as §2

Data set [11] deals with U-937. In words: Induction of apoptosis in human U937 cells assessed as DNA ladder formation at 10 uM after 24 hrs by agarose gel electrophoresis. The class given is functional, cell-based.
Data set [12] concerns NB-4. Briefly: Cytotoxicity against human NB4 cells assessed as cell viability at 10 uM after 72 hrs by Trypan blue exclusion test. In kind it is functional, cell-based. The gist of the method: as §2
Data set [13] concerns U-937. Briefly: Cytotoxicity against human U937 cells assessed as cell viability at 10 uM after 72 hrs by Trypan blue exclusion test. The class given is functional, cell-based. In short, it runs like this: as §2
Data set [14] relates to K562. In words: Induction of apoptosis in human K562 cells assessed as nuclear condensation and fragmentation at 10 uM after 24 hrs using Hoechst stain by fluorescence microscopy. The class given is functional, cell-based. The gist of the method: as §1
Another data set relates to PBMC. Briefly: Cytotoxicity against concanavalin A-stimulated human PBMC cells at 10 uM after 72 hrs by Trypan blue exclusion test. In kind it is cell-based. The gist of the method: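 Lymphocytes from healthy donors in RPMI-1640 with 10% heat-inactivated FBS, stimulated with concanavalin-A (75 µg/mL) for 48 h, then exposed to compound in DMSO (final 0.1% v/v). Viable cells counted by trypan blue dye exclusion in a counting chamber.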

The subject of data set [15] is K562. Briefly: Cytotoxicity against human K562 cells assessed as cell viability at 10 uM after 72 hrs by Trypan blue exclusion test. The class given is functional, cell-based. In short, it runs like this:
as §2

Data set [16] relates to HL-60. Briefly: Induction of apoptosis in human HL60 cells assessed as caspase 3 activation at 10 uM by Western blot. The class given is functional, cell-based. The gist of the method: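 HL60 treated with 10 µM over a time course. Lysis was in Tris pH 7.4/NP-40/deoxycholate/SDS buffer with protease inhibitors, 30 min on ice. 10 µg protein was run on a 5–20% SDS gradient gel and blotted to PVDF. The blot was probed overnight at 4 °C with rabbit anti-caspase-3, then HRP anti-rabbit, and detected by ECL. Pro (32 kD) and active (19/17 kD) forms were read.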

The source made the active and inactive calls. No cut-off for these calls is given here.

In the case of `CC(C)=CCc1c(O)cc2oc3cc(O)c(O)c(CC=C(C)C)c3c(=O)c2c1O`, the IC50 with HL-60 [1] was found to be 6.1 µM.

`COc1cc2oc3cc(O)c(OC)c(CC=C(C)C)c3c(=O)c2c(O)c1CC=C(C)C`: the IC50 in the data set on HL-60 [1] worked out at 7.6 µM.

For the compound `COc1cc2oc3ccc(O)cc3c(=O)c2c(O)c1CC=C(C)C`, the IC50 in the data set with HL-60 [1] is 23.6 µM.

Regarding `CC(C)=CCc1c(O)cc2oc3c(CC=C(C)C)c(O)c(O)c(CC=C(C)C)c3c(=O)c2c1O` [GARCINONE E], the IC50 with HL-60 [1] was 15 µM.

`CC(C)=CCC/C(C)=C/Cc1c(O)cc2oc3c(O)cccc3c(=O)c2c1O` [MANGOSTINONE]: the IC50 in the data set with HL-60 [1] is 19 µM.

As to `COc1c(O)cc2oc3cc(O)c(CC=C(C)C)c(O)c3c(=O)c2c1CC=C(C)C` [MANGOSTIN], the outcome with NB-4 [2], in the data set with U-937 [3], in the data set on K562 [4], in the data set with HL-60 [5], in the data set with U-937 [6] and with NB-4 [7] was Active. For the same compound, the outcome in the data set with NB-4 [8], with HL-60 [9], in the data set with K562 [10], in the data set on U-937 [11], in the data set with NB-4 [12] and in the data set with U-937 [13] was Active. Also, the outcome with K562 [14], in the data set on K562 [15] and in the data set on HL-60 [16] was Active. For the same compound, the half-maximal inhibitory concentration (IC50) in the data set with HL-60 [1] was found to be 6.8 µM. The Activity entry with PBMC is on record as “Non-toxic”.

The record behind these values is ChEMBL document CHEMBL1146581, “Induction of apoptosis by xanthones from mangosteen in human leukemia cell lines” (J Nat Prod, 2003).
